Laboratory results as given in ChEMBL document CHEMBL1781919, “Synthesis and anticonvulsant properties of 1-(amino-N-arylmethanethio)-3-(1-substituted benzyl-2, 3-dioxoindolin-5-yl) urea derivatives” (Eur J Med Chem, 2011).
Activity calls are given as the source filed them. The calls are words filed in the database; no cut-off is given here.

Tests used:
Mus musculus [1] = test: Anticonvulsant activity in mouse assessed as protection against maximal electroshock-induced seizures at 300 mg/kg, ip after 0.5 hrs; type: functional, organism-based; set-up: dose 300 mg/kg
Method in brief: (§1)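 Mouse Test 1: i.p. dosing at 0.01 mL/g. Sets of one, three and one animals receive 30, 100 and 300 mg/kg respectively, each tested at 0.5 h and 4.0 h. Score is N/F, the number of animals protected over the number tested. Screening performed by NINDS following the ADD program protocol.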

Mus musculus [2] = test: Anticonvulsant activity in mouse assessed as protection against subcutaneous pentylenetetrazole-induced seizures at 300 mg/kg, ip after 4 hrs; type: functional, organism-based; set-up: dose 300 mg/kg
Mus musculus [3] = test: Neurotoxicity in mouse assessed as electrically-induced clonic seizures at 100 mg/kg, ip after 2 hrs by rotarod test; type: toxicity, organism-based; set-up: dose 100 mg/kg, route intraperitoneal; details: in vivo
Method in brief: (§2)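 Rotorod toxicity in mice given 100 mg/kg i.p., four per time point, alongside the 6 Hz test. The endpoint is inability to maintain balance on the rotorod. Score is N/F, the number of animals showing toxicity over the number tested.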

Mus musculus [4] = test: Anticonvulsant activity in mouse assessed as protection against subcutaneous pentylenetetrazole-induced seizures at 100 mg/kg, ip after 4 hrs; type: functional, organism-based; set-up: dose 100 mg/kg
[5] = Octanol-phosphate buffer partition coefficient, log P of the compound; type: physicochemical
Method in brief: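 Octanol and phosphate buffer partition run at room temperature (29 °C). After separation, the phases are membrane-filtered and drug in the aqueous phase is measured by UV. PC = (Ct − Ca)/Ca, where Ct is total drug concentration and Ca is aqueous-phase concentration.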

Mus musculus [6] = test: Anticonvulsant activity in mouse assessed as protection against subcutaneous pentylenetetrazole-induced seizures at 300 mg/kg, ip after 0.5 hrs; type: functional, organism-based; set-up: dose 300 mg/kg
Mus musculus [7] = test: Anticonvulsant activity in mouse assessed as protection against electrically-induced seizure at 100 mg/kg, ip after 0.5 hrs by 6Hz psychomotor seizure test; type: functional, organism-based; set-up: dose 100 mg/kg
Method in brief: (§3)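 Mice pretreated by i.p. injection at 100 mg/kg, then challenged through corneal electrodes at 6 Hz, 32 mA for 3 s, which elicits a psychomotor seizure in 97% of animals. Four mice per time point. Score is N/F, the number of animals protected over the number tested. Testing run under the NINDS Anticonvulsant Screening Program.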

Mus musculus [8] = test: Anticonvulsant activity in mouse assessed as protection against electrically-induced seizure at 100 mg/kg, ip after 2 hrs by 6Hz psychomotor seizure test; type: functional, organism-based; set-up: dose 100 mg/kg; method in brief: as §3
Mus musculus [9] = test: Neurotoxicity in mouse assessed as electrically-induced clonic seizures at 100 mg/kg, ip after 4 hrs by rotarod test; type: toxicity, organism-based; set-up: dose 100 mg/kg, route intraperitoneal; details: in vivo; method in brief: as §2
Mus musculus [10] = test: Anticonvulsant activity in mouse assessed as protection against maximal electroshock-induced seizures at 30 mg/kg, ip after 0.5 hrs; type: functional, organism-based; set-up: dose 30 mg/kg; method in brief: as §1
Mus musculus [11] = test: Anticonvulsant activity in mouse assessed as protection against electrically-induced seizure at 100 mg/kg, ip after 1 hr by 6Hz psychomotor seizure test; type: functional, organism-based; set-up: dose 100 mg/kg; method in brief: as §3
Mus musculus [12] = test: Neurotoxicity in mouse assessed as minimum motor impairment at 300 mg/kg, ip after 4 hrs by rotarod test; type: toxicity, organism-based; set-up: dose 300 mg/kg, route intraperitoneal; details: in vivo
Method in brief: (§4)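 Rotorod test for minimal motor impairment in mice given 30, 100 or 300 mg/kg i.p. at 0.01 mL/g, using sets of one, three and one animals, at 0.5 h and 4.0 h. Animals are observed at each dose and time. Score is N/F, the number showing toxicity over the number tested.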

Mus musculus [13] = test: Neurotoxicity in mouse assessed as minimum motor impairment at 30 mg/kg, ip after 0.5 hrs by rotarod test; type: toxicity, organism-based; set-up: dose 30 mg/kg, route intraperitoneal; details: in vivo; method in brief: as §4
Mus musculus [14] = test: Neurotoxicity in mouse assessed as minimum motor impairment at 100 mg/kg, ip after 0.5 hrs by rotarod test; type: toxicity, organism-based; set-up: dose 100 mg/kg, route intraperitoneal; details: in vivo; method in brief: as §4
Mus musculus [15] = test: Neurotoxicity in mouse assessed as minimum motor impairment at 30 mg/kg, ip after 4 hrs by rotarod test; type: toxicity, organism-based; set-up: dose 30 mg/kg, route intraperitoneal; details: in vivo; method in brief: as §4
Mus musculus [16] = test: Anticonvulsant activity in mouse assessed as protection against maximal electroshock-induced seizures at 100 mg/kg, ip after 4 hrs; type: functional, organism-based; set-up: dose 100 mg/kg; method in brief: as §1
Mus musculus [17] = test: Anticonvulsant activity in mouse assessed as protection against subcutaneous pentylenetetrazole-induced seizures at 30 mg/kg, ip after 0.5 hrs; type: functional, organism-based; set-up: dose 30 mg/kg
Mus musculus [18] = test: Neurotoxicity in mouse assessed as minimum motor impairment at 300 mg/kg, ip after 0.5 hrs by rotarod test; type: toxicity, organism-based; set-up: dose 300 mg/kg, route intraperitoneal; details: in vivo; method in brief: as §4
Mus musculus [19] = test: Anticonvulsant activity in mouse assessed as protection against electrically-induced seizure at 100 mg/kg, ip after 4 hrs by 6Hz psychomotor seizure test; type: functional, organism-based; set-up: dose 100 mg/kg; method in brief: as §3
Mus musculus [20] = test: Neurotoxicity in mouse assessed as electrically-induced clonic seizures at 100 mg/kg, ip after 0.25 hrs by rotarod test; type: toxicity, organism-based; set-up: dose 100 mg/kg, route intraperitoneal; details: in vivo; method in brief: as §2
Mus musculus [21] = test: Anticonvulsant activity in mouse assessed as protection against subcutaneous pentylenetetrazole-induced seizures at 100 mg/kg, ip after 0.5 hrs; type: functional, organism-based; set-up: dose 100 mg/kg
Mus musculus [22] = test: Anticonvulsant activity in mouse assessed as protection against maximal electroshock-induced seizures at 100 mg/kg, ip after 0.5 hrs; type: functional, organism-based; set-up: dose 100 mg/kg; method in brief: as §1
Mus musculus [23] = test: Anticonvulsant activity in mouse assessed as protection against subcutaneous pentylenetetrazole-induced seizures at 30 mg/kg, ip after 4 hrs; type: functional, organism-based; set-up: dose 30 mg/kg
Mus musculus [24] = test: Neurotoxicity in mouse assessed as electrically-induced clonic seizures at 100 mg/kg, ip after 0.5 hrs by rotarod test; type: toxicity, organism-based; set-up: dose 100 mg/kg, route intraperitoneal; details: in vivo; method in brief: as §2
Mus musculus [25] = test: Neurotoxicity in mouse assessed as minimum motor impairment at 100 mg/kg, ip after 4 hrs by rotarod test; type: toxicity, organism-based; set-up: dose 100 mg/kg, route intraperitoneal; details: in vivo; method in brief: as §4
Mus musculus [26] = test: Anticonvulsant activity in mouse assessed as protection against maximal electroshock-induced seizures at 30 mg/kg, ip after 4 hrs; type: functional, organism-based; set-up: dose 30 mg/kg; method in brief: as §1
Mus musculus [27] = test: Neurotoxicity in mouse assessed as electrically-induced clonic seizures at 100 mg/kg, ip after 1 hr by rotarod test; type: toxicity, organism-based; set-up: dose 100 mg/kg, route intraperitoneal; details: in vivo; method in brief: as §2
Mus musculus [28] = test: Anticonvulsant activity in mouse assessed as protection against electrically-induced seizure at 100 mg/kg, ip after 0.25 hrs by 6Hz psychomotor seizure test; type: functional, organism-based; set-up: dose 100 mg/kg; method in brief: as §3
Mus musculus [29] = test: Anticonvulsant activity in mouse assessed as protection against maximal electroshock-induced seizures at 300 mg/kg, ip after 4 hrs; type: functional, organism-based; set-up: dose 300 mg/kg; method in brief: as §1

logP [5]	Compound	Activity (Mus musculus [1])	Activity (Mus musculus [2])	Activity (Mus musculus [3])	Activity (Mus musculus [4])	Activity (Mus musculus [6])	Activity (Mus musculus [10])	Activity (Mus musculus [12])	Activity (Mus musculus [13])	Activity (Mus musculus [14])	Activity (Mus musculus [15])	Activity (Mus musculus [16])	Activity (Mus musculus [17])	Activity (Mus musculus [18])	Activity (Mus musculus [21])	Activity (Mus musculus [22])	Activity (Mus musculus [23])	Activity (Mus musculus [25])	Activity (Mus musculus [26])	Activity (Mus musculus [29])	further results
3.7	Cc1ccccc1NC(=S)NC(=O)Nc1ccc2c(c1)C(=O)C(=O)N2Cc1ccccc1Cl	inactive	Active		inactive	inactive	inactive	Non-toxic	Non-toxic	Non-toxic	Non-toxic	inactive	inactive	Non-toxic	inactive	inactive	inactive	Non-toxic	inactive	Active	
3.18	COc1ccccc1NC(=S)NC(=O)Nc1ccc2c(c1)C(=O)C(=O)N2Cc1ccccc1Cl	inactive	inactive		inactive	inactive	inactive	Non-toxic	Non-toxic	Non-toxic	Non-toxic	inactive	inactive	Non-toxic	inactive	inactive	inactive	Non-toxic	inactive	inactive	

Further lines, the compound ahead of its results:

Compound	logP [5]	Activity (Mus musculus [1])	Activity (Mus musculus [2])	Activity (Mus musculus [3])	Activity (Mus musculus [4])	Activity (Mus musculus [6])	Activity (Mus musculus [10])	Activity (Mus musculus [12])	Activity (Mus musculus [13])	Activity (Mus musculus [14])	Activity (Mus musculus [15])	Activity (Mus musculus [16])	Activity (Mus musculus [17])	Activity (Mus musculus [18])	Activity (Mus musculus [21])	Activity (Mus musculus [22])	Activity (Mus musculus [23])	Activity (Mus musculus [25])	Activity (Mus musculus [26])	Activity (Mus musculus [29])	further results
O=C(NC(=S)Nc1ccccc1)Nc1ccc2c(c1)C(=O)C(=O)N2Cc1ccccc1Cl	3.18	Active	inactive	Non-toxic	inactive	Active	inactive	Non-toxic	Non-toxic	Non-toxic	Non-toxic	Active	inactive	Non-toxic	inactive	inactive	inactive	Non-toxic	inactive		Activity (Mus musculus [7]): Active; Activity (Mus musculus [8]): inactive; Activity (Mus musculus [9]): Non-toxic; Activity (Mus musculus [11]): Active; Activity (Mus musculus [19]): inactive; Activity (Mus musculus [20]): Non-toxic; Activity (Mus musculus [24]): Non-toxic; Activity (Mus musculus [27]): Non-toxic; Activity (Mus musculus [28]): Active
Cc1ccc(NC(=S)NC(=O)Nc2ccc3c(c2)C(=O)C(=O)N3Cc2ccccc2Cl)cc1	3.73	inactive	inactive		inactive	inactive	inactive	Non-toxic	Non-toxic	Non-toxic	Non-toxic	inactive	inactive	Non-toxic	inactive	inactive	inactive	Non-toxic	inactive	inactive	
COc1ccc(NC(=S)NC(=O)Nc2ccc3c(c2)C(=O)C(=O)N3Cc2ccccc2)cc1	2.39	Active	inactive	Non-toxic	inactive	Active	inactive	Non-toxic	Non-toxic	Non-toxic	Non-toxic	inactive	inactive	Non-toxic	inactive	inactive	inactive	Non-toxic	inactive	Active	Activity (Mus musculus [7]): Active; Activity (Mus musculus [8]): inactive; Activity (Mus musculus [9]): Non-toxic; Activity (Mus musculus [11]): inactive; Activity (Mus musculus [19]): inactive; Activity (Mus musculus [20]): Non-toxic; Activity (Mus musculus [24]): Non-toxic; Activity (Mus musculus [27]): Non-toxic; Activity (Mus musculus [28]): Active
